The results in this text go back to PubChem BioAssay AID504525 (Broad Institute, 2011).

Active and inactive are the calls of the source.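 The calls were made as follows: active = fitted dose curve showing toxicity with half-maximal concentration at most ten times the top tested dose; inconclusive = flat curve with 30 to 70% toxicity, or poor fit; inactive = the rest.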

This test in a line: mammalian cell viability loss with fluconazole – NIH-3T3, powder samples, set 7, cytotoxicity control for antifungal drug resistance project, dose response (AID 504525). The note with it: NIH-3T3 viability with fluconazole, Alamar Blue, 48 h; series mostly up to 26 µM; activity change, negative = toxicity: at the top concentration. Put shortly: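 Assay system: NIH 3T3 fibroblasts; Amount: 6,000 cells/well; Buffer or medium: Optimem growth medium with 2.5% fetal bovine serum; Reagent: fluconazole co-treatment at 8 µg/mL final; Doses: test compound dose series, top final amount 26 µM; Times: 48 h compound exposure at 37 °C; Technique: Alamar Blue fluorescence, Ex 544/Em 590 nm.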
In general terms: Alamar Blue is a resazurin reagent that responds to reducing activity.
Turning to `O=C(Cn1c2ccc(F)cc2c2nc3n(c(=O)c21)CCS3)N1CCC(F)(F)C1`, the “activity change, negative = toxicity” value is 22% (inactive).

For `COC(=O)Cn1nc(-c2cccc(OC)c2)c2ccccc21`, the “activity change, negative = toxicity” value was 4.19% (inactive).

Turning to `O=C(Cn1c2ccc(F)cc2c2nc3n(c(=O)c21)CCS3)N1CCC(F)(F)CC1`, the “activity change, negative = toxicity” value is 19.8% (inactive).

As to `COC(=O)Cn1nc(C(C)(C)C)c2ccccc21`, the “activity change, negative = toxicity” value was 73.8% (inactive).

As for `O=C(Cn1c2ccccc2c2nc3n(c(=O)c21)CCS3)N1CCC(F)(F)CC1`, the “activity change, negative = toxicity” value is 3.61% (inactive).

Regarding `COC(=O)Cn1nc(-c2cccnc2)c2ccccc21`, the “activity change, negative = toxicity” value is 47.9% (inactive).

Turning to `COC(=O)Cn1nc(-c2ccccc2)c2cccnc21`, the “activity change, negative = toxicity” value is 22.7% (inactive).

Take `CC1CCN(CCn2c3ccccc3c3nc4n(c(=O)c32)CCS4)CC1`: the “activity change, negative = toxicity” value was 30.3% (inactive).

As to `COC(=O)Cn1nc(C2CC2)c2ccccc21`, the “activity change, negative = toxicity” value is 54.8% (inactive).

`COC(=O)Cn1nc(-c2cccc(F)c2)c2ccccc21`: the “activity change, negative = toxicity” value is 17.8% (inactive).

Take `CC1(O)CN(C(=O)Cn2c3ccccc3c3nc4n(c(=O)c32)CCS4)C1`: the “activity change, negative = toxicity” value was 7.45% (inactive).

Turning to `CCc1nn(CC(=O)OC)c2ccccc12`, the “activity change, negative = toxicity” value was -12.6% (inactive).

Regarding `COC(=O)Cn1nc(C2CCCCC2)c2ccccc21`, the “activity change, negative = toxicity” value is 22.7% (inactive).

`CN1CCN(C(=O)Cn2c3ccccc3c3nc4n(c(=O)c32)CCS4)CC1`: the “activity change, negative = toxicity” value is -2.12% (inactive).

On to `O=C(Cn1c2ccccc2c2nc3n(c(=O)c21)CCS3)N1CC=CC1`, for which the “activity change, negative = toxicity” value is -4.86% (inactive).

In the case of `O=C(O)Cn1c2ccc(F)cc2c2nc3n(c(=O)c21)CCS3`, the “activity change, negative = toxicity” value was -5.43% (inactive).

For the molecule `O=C(Cn1c2ccc(F)cc2c2nc3n(c(=O)c21)CCS3)N1CC=CC1`, the “activity change, negative = toxicity” value was 24.5% (inactive).

Consider `COC(=O)Cn1nc(-c2cnco2)c2ccccc21`, for which the “activity change, negative = toxicity” value is -21.2% (inactive).

For `O=C(O)Cn1c2ccccc2c2nc3n(c(=O)c21)CCS3`, the “activity change, negative = toxicity” value was 15.2% (inactive).

On to `COC(=O)Cn1nc(-c2cccc(C)c2)c2ccccc21`, for which the “activity change, negative = toxicity” value was 48.8% (inactive).

Consider `O=C(Cn1c2ccccc2c2nc3n(c(=O)c21)CCS3)N1CCC(F)(F)C1`, for which the “activity change, negative = toxicity” value was 5.93% (inactive).

`COC(=O)Cn1c2ccc(F)cc2c2nc3n(c(=O)c21)CCS3`: the “activity change, negative = toxicity” value was 15.6% (inactive).

On to `c1ccc(-c2nn(Cc3nnco3)c3ccccc23)cc1`, for which the “activity change, negative = toxicity” value was 16.2% (inactive).

In the case of `COC(=O)Cn1nc(-c2cscn2)c2ccccc21`, the “activity change, negative = toxicity” value is 24.5% (inactive).

Turning to `COC(=O)n1nc(-c2ccccc2)c2ccccc21`, the “activity change, negative = toxicity” value was -1.06% (inactive).
